These compounds were tested against T1, Hypoxanthine-guanine phosphoribosyltransferase (Homo sapiens) (UniProt P00492) (assay: Ability to inhibit hypoxanthine-guanine phosphoribosyltransferase in crude extracts of H.Ep.-2 cells.).
T1 sequence (whole entry): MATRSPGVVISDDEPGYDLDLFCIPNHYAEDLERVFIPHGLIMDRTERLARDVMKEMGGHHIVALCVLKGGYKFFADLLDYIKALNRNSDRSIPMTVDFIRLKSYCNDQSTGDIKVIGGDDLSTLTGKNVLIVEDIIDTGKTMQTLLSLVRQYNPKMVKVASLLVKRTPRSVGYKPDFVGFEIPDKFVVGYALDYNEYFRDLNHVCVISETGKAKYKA
With Nc1nc(O)c2c(n1)nc(Cl)n2CCCl the Activity was “No inhibition”.
For Nc1nc(O)c2c(ncn2Cc2cccc([N+](=O)[O-])c2)n1, the Activity was “No inhibition”.
With CC(=O)OC[C@H]1O[C@@H](N2C=NC3C(=O)N=C(N)N=C32)[C@H](OC(C)=O)[C@@H]1OC(C)=O (stereo partly drawn) the Activity was “No inhibition”.
For O=[N+]([O-])c1cccc(Cn2cnc3ncnc(O)c32)c1, the Activity was “No inhibition”.
In the case of O=[N+]([O-])c1ccc(Cn2cnc3ncnc(O)c32)cc1, the Activity is reported as “No inhibition”.
For Nc1nc(O)c2c(ncn2CC(O)CCl)n1 (stereo not drawn), the Activity was “No inhibition”.
In the case of [N-]=[N+]=NCC(O)Cn1cnc2nc(N)nc(O)c21 (stereo not drawn), the Activity is reported as “No inhibition”.
In the case of CCOC(=O)/C=C/Cn1cnc2nc(N)nc(O)c21, the Activity is reported as “No inhibition”.
For Nc1nc(O)c2c(ncn2CCCS(=O)(=O)O)n1, the Activity was “No inhibition”.
With Nc1nc(O)c2c(ncn2CC(O)CNC(=O)c2ccc(S(=O)(=O)F)cc2)n1 (stereo not drawn) the Activity was “No inhibition”.
With O=C(Nc1ccc(Cn2cnc3ncnc(O)c32)cc1)c1cccc(S(=O)(=O)F)c1 the Activity was “No inhibition”.
For Nc1cccc(Cn2cnc3nc(N)nc(O)c32)c1, the Activity was “No inhibition”.
For Nc1ccc(Cn2cnc3ncnc(O)c32)cc1, the Activity was “No inhibition”.
With Nc1nc(O)c2c(ncn2CCCl)n1 the Activity was “No inhibition”.
With OCC(O)Cn1cnc2ncnc(O)c21 (stereo not drawn) the Activity was “No inhibition”.
For Nc1nc(O)c2c(ncn2CCO)n1, the Activity was “No inhibition”.
For Nc1nc(O)c2c(ncn2Cc2cccc(NC(=O)CBr)c2)n1, the Activity was “No inhibition”.
In the case of Nc1nc(O)c2c(ncn2CC(O)CNC(=O)CBr)n1 (stereo not drawn), the Activity is reported as “No inhibition”.
In the case of Nc1nc(O)c2c(ncn2CC=O)n1, the Activity is reported as “No inhibition”.
Nc1nc(O)c2c(ncn2Cc2cccc(NC(=O)c3ccc(S(=O)(=O)F)cc3)c2)n1 was tested, and the Activity was “No inhibition”.
With Nc1nc2c(ncn2[C@@H]2O[C@H](CO)[C@@H](O)[C@H]2O)c(=O)[nH]1 the Activity was “No inhibition”.
With NCCn1cnc2nc(N)nc(O)c21 the Activity was “No inhibition”.
Nc1nc(O)c2c(n1)[n+](C1O[C@H](CO)[C@@H](O)[C@H]1O)cn2CCO (stereo partly drawn) was tested, and the Activity was “No inhibition”.
In the case of Nc1nc(O)c2c(ncn2CC(O)CNC(=O)c2cccc(S(=O)(=O)F)c2)n1 (stereo not drawn), the Activity is reported as “No inhibition”.
For CC(=O)OCC1OC([n+]2cn(CCO)c3c(O)nc(N)nc32)C(OC(C)=O)C1OC(C)=O (stereo not drawn), the Activity was “No inhibition”.
For O=C1c2ccccc2C(=O)N1CC(O)Cn1cnc2ncnc(O)c21 (stereo not drawn), the Activity was “No inhibition”.
For Nc1nc(O)c2c(ncn2Cc2ccc(NC(=O)CBr)cc2)n1, the Activity was “No inhibition”.
Nc1nc(O)c2c(ncn2Cc2ccc(NC(=O)c3ccc(Cl)cc3)cc2)n1 was tested, and the Activity was “No inhibition”.
In the case of OCCn1cnc2ncnc(O)c21, the Activity is reported as “No inhibition”.
In the case of Nc1nc(O)c2c(ncn2Cc2ccc(NC(=O)c3cccc(S(=O)(=O)F)c3)cc2)n1, the Activity is reported as “No inhibition”.
With Nc1nc(O)c2c(ncn2CCNC(=O)c2ccc(Cl)cc2)n1 the Activity was “No inhibition”.
Nc1nc(O)c2c(ncn2CCNC(=O)c2ccc(S(=O)(=O)F)cc2)n1 was tested, and the Activity was “No inhibition”.
Nc1nc(O)c2c(ncn2Cc2ccc(NC(=O)c3ccc(S(=O)(=O)F)cc3)cc2)n1 was tested, and the Activity was “No inhibition”.
Nc1nc(O)c2c(ncn2CCNC(=O)CBr)n1 was tested, and the Activity was “No inhibition”.
With O=C(CBr)Nc1ccc(Cn2cnc3ncnc(O)c32)cc1 the Activity was “No inhibition”.
In the case of Nc1nc(O)c2c(ncn2Cc2cccc(NC(=O)c3cccc(S(=O)(=O)F)c3)c2)n1, the Activity is reported as “No inhibition”.
Nc1nc(O)c2c(ncn2CC(O)CO)n1 (stereo not drawn) was tested, and the Activity was “No inhibition”.
[N-]=[N+]=NCCn1cnc2nc(N)nc(O)c21 was tested, and the Activity was “No inhibition”.
With Oc1ncnc2ncn(CC(O)CCl)c12 (stereo not drawn) the Activity was “No inhibition”.
For Nc1nc(O)c2c(ncn2CC(O)CN2C(=O)c3ccccc3C2=O)n1 (stereo not drawn), the Activity was “No inhibition”.
For Nc1cccc(Cn2cnc3ncnc(O)c32)c1, the Activity was “No inhibition”.
In the case of Nc1nc(O)c2c(ncn2CC(O)CNC(=O)c2ccc(Cl)cc2)n1 (stereo not drawn), the Activity is reported as “No inhibition”.
With Nc1nc(O)c2c(ncn2Cc2cccc(NC(=O)c3ccc(Cl)cc3)c2)n1 the Activity was “No inhibition”.
Nc1ccc(Cn2cnc3nc(N)nc(O)c32)cc1 was tested, and the Activity was “No inhibition”.
O=C(Nc1ccc(Cn2cnc3ncnc(O)c32)cc1)c1ccc(Cl)cc1 was tested, and the Activity was “No inhibition”.
NCC(O)Cn1cnc2nc(N)nc(O)c21 (stereo not drawn) was tested, and the Activity was “No inhibition”.
For O=C(Nc1ccc(Cn2cnc3ncnc(O)c32)cc1)c1ccc(S(=O)(=O)F)cc1, the Activity was “No inhibition”.
With Nc1nc(O)c2c(ncn2CCNC(=O)c2cccc(S(=O)(=O)F)c2)n1 the Activity was “No inhibition”.
Nc1nc(O)c2c(ncn2Cc2ccc([N+](=O)[O-])cc2)n1 was tested, and the Activity was “No inhibition”.

The compounds below were run on Plasmodium berghei (assay: Activity against Plasmodium berghei in mice (Mus musculus)).
Format: functional, organism-based
Method in brief: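 Mice infected with P. berghei; survival time (life span) of treated mice was the read-out.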
Nc1nc(O)c2c(n1)nc(Cl)n2CCCl was tested, and the Activity was “Not significant”.
In the case of Nc1nc(O)c2c(ncn2Cc2cccc([N+](=O)[O-])c2)n1, the Activity is reported as “Not significant”.
CC(=O)OC[C@H]1O[C@@H](N2C=NC3C(=O)N=C(N)N=C32)[C@H](OC(C)=O)[C@@H]1OC(C)=O (stereo partly drawn) was tested, and the Activity was “Not significant”.
O=[N+]([O-])c1cccc(Cn2cnc3ncnc(O)c32)c1 was tested, and the Activity was “Not significant”.
O=[N+]([O-])c1ccc(Cn2cnc3ncnc(O)c32)cc1 was tested, and the Activity was “Not significant”.
In the case of Nc1nc(O)c2c(ncn2CC(O)CCl)n1 (stereo not drawn), the Activity is reported as “Not significant”.
In the case of [N-]=[N+]=NCC(O)Cn1cnc2nc(N)nc(O)c21 (stereo not drawn), the Activity is reported as “Not significant”.
With CCOC(=O)/C=C/Cn1cnc2nc(N)nc(O)c21 the Activity was “Not significant”.
With Nc1nc(O)c2c(ncn2CCCS(=O)(=O)O)n1 the Activity was “Not significant”.
For Nc1nc(O)c2c(ncn2CC(O)CNC(=O)c2ccc(S(=O)(=O)F)cc2)n1 (stereo not drawn), the Activity was “Not significant”.
With O=C(Nc1ccc(Cn2cnc3ncnc(O)c32)cc1)c1cccc(S(=O)(=O)F)c1 the Activity was “Not significant”.
For Nc1cccc(Cn2cnc3nc(N)nc(O)c32)c1, the Activity was “Not significant”.
For Nc1ccc(Cn2cnc3ncnc(O)c32)cc1, the Activity was “Not significant”.
Nc1nc(O)c2c(ncn2CCCl)n1 was tested, and the Activity was “Not significant”.
In the case of OCC(O)Cn1cnc2ncnc(O)c21 (stereo not drawn), the Activity is reported as “Not significant”.
In the case of Nc1nc(O)c2c(ncn2CCO)n1, the Activity is reported as “Not significant”.
With Nc1nc(O)c2c(ncn2Cc2cccc(NC(=O)CBr)c2)n1 the Activity was “Not significant”.
For Nc1nc(O)c2c(ncn2CC(O)CNC(=O)CBr)n1 (stereo not drawn), the Activity was “Not significant”.
For Nc1nc(O)c2c(ncn2CC=O)n1, the Activity was “Not significant”.
Nc1nc(O)c2c(ncn2Cc2cccc(NC(=O)c3ccc(S(=O)(=O)F)cc3)c2)n1 was tested, and the Activity was “Not significant”.
Nc1nc2c(ncn2[C@@H]2O[C@H](CO)[C@@H](O)[C@H]2O)c(=O)[nH]1 was tested, and the Activity was “Not significant”.
For NCCn1cnc2nc(N)nc(O)c21, the Activity was “Not significant”.
In the case of Nc1nc(O)c2c(n1)[n+](C1O[C@H](CO)[C@@H](O)[C@H]1O)cn2CCO (stereo partly drawn), the Activity is reported as “Not significant”.
With Nc1nc(O)c2c(ncn2CC(O)CNC(=O)c2cccc(S(=O)(=O)F)c2)n1 (stereo not drawn) the Activity was “Not significant”.
With CC(=O)OCC1OC([n+]2cn(CCO)c3c(O)nc(N)nc32)C(OC(C)=O)C1OC(C)=O (stereo not drawn) the Activity was “Not significant”.
In the case of O=C1c2ccccc2C(=O)N1CC(O)Cn1cnc2ncnc(O)c21 (stereo not drawn), the Activity is reported as “Not significant”.
With Nc1nc(O)c2c(ncn2Cc2ccc(NC(=O)CBr)cc2)n1 the Activity was “Not significant”.
In the case of Nc1nc(O)c2c(ncn2Cc2ccc(NC(=O)c3ccc(Cl)cc3)cc2)n1, the Activity is reported as “Not significant”.
In the case of OCCn1cnc2ncnc(O)c21, the Activity is reported as “Not significant”.
In the case of Nc1nc(O)c2c(ncn2Cc2ccc(NC(=O)c3cccc(S(=O)(=O)F)c3)cc2)n1, the Activity is reported as “Not significant”.
With Nc1nc(O)c2c(ncn2CCNC(=O)c2ccc(Cl)cc2)n1 the Activity was “Not significant”.
Nc1nc(O)c2c(ncn2CCNC(=O)c2ccc(S(=O)(=O)F)cc2)n1 was tested, and the Activity was “Not significant”.
In the case of Nc1nc(O)c2c(ncn2Cc2ccc(NC(=O)c3ccc(S(=O)(=O)F)cc3)cc2)n1, the Activity is reported as “Not significant”.
For Nc1nc(O)c2c(ncn2CCNC(=O)CBr)n1, the Activity was “Not significant”.
In the case of O=C(CBr)Nc1ccc(Cn2cnc3ncnc(O)c32)cc1, the Activity is reported as “Not significant”.
Nc1nc(O)c2c(ncn2Cc2cccc(NC(=O)c3cccc(S(=O)(=O)F)c3)c2)n1 was tested, and the Activity was “Not significant”.
In the case of Nc1nc(O)c2c(ncn2CC(O)CO)n1 (stereo not drawn), the Activity is reported as “Not significant”.
With [N-]=[N+]=NCCn1cnc2nc(N)nc(O)c21 the Activity was “Not significant”.
For Oc1ncnc2ncn(CC(O)CCl)c12 (stereo not drawn), the Activity was “Not significant”.
Nc1nc(O)c2c(ncn2CC(O)CN2C(=O)c3ccccc3C2=O)n1 (stereo not drawn) was tested, and the Activity was “Not significant”.
For Nc1cccc(Cn2cnc3ncnc(O)c32)c1, the Activity was “Not significant”.
For Nc1nc(O)c2c(ncn2CC(O)CNC(=O)c2ccc(Cl)cc2)n1 (stereo not drawn), the Activity was “Not significant”.
In the case of Nc1nc(O)c2c(ncn2Cc2cccc(NC(=O)c3ccc(Cl)cc3)c2)n1, the Activity is reported as “Not significant”.
In the case of Nc1ccc(Cn2cnc3nc(N)nc(O)c32)cc1, the Activity is reported as “Not significant”.
O=C(Nc1ccc(Cn2cnc3ncnc(O)c32)cc1)c1ccc(Cl)cc1 was tested, and the Activity was “Not significant”.
With NCC(O)Cn1cnc2nc(N)nc(O)c21 (stereo not drawn) the Activity was “Not significant”.
With O=C(Nc1ccc(Cn2cnc3ncnc(O)c32)cc1)c1ccc(S(=O)(=O)F)cc1 the Activity was “Not significant”.
In the case of Nc1nc(O)c2c(ncn2CCNC(=O)c2cccc(S(=O)(=O)F)c2)n1, the Activity is reported as “Not significant”.
With Nc1nc(O)c2c(ncn2Cc2ccc([N+](=O)[O-])cc2)n1 the Activity was “Not significant”.

— ChEMBL document CHEMBL1121416, “Synthesis of potential inhibitors of hypoxanthine-guanine phosphoribosyltransferase for testing as antiprotozoal agents. 1. 7-Substituted 6-oxopurines” (J Med Chem, 1980)
Note: test concentration or dose not given here.
